Measurements: ChEMBL document CHEMBL1124926, “Structure-activity relationships of antifilarial antimycin analogues: a multivariate pattern recognition study” (J Med Chem, 1990)

What was measured:
Acanthocheilonema viteae = experiment: In vitro macrofilaricidal activity against Dipetalonema viteae was determined using the leakage of incorporated radiolabeled adenine method.; assay type: functional, organism-based
Outline: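 D. viteae adult females were labelled with radiolabelled adenine, then exposed for 120 h to concentrations descending from 10 μM in serum-free Eagle's minimal essential medium. Viability was scored as leakage of incorporated label into the medium, and the EC50 was the concentration releasing 50% of the adenine taken up.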

Brugia pahangi [1] = experiment: (§1) In vivo percent reduction of Brugia pahangi worm in gerbils; assay type: functional; design: concentration or dose not given beside the values
Outline: (§2)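 Animals were autopsied 35 days after the final dose, and worm recoveries were compared with those from untreated controls.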

[2] = Negative log transformed activity; assay type: ADME; design: unit not given here
Brugia pahangi [3] = experiment: In vivo percent reduction of Brugia pahangi worm in gerbils; Some toxicity; assay type: functional; outline: as §2
Brugia pahangi [4] = experiment: as §1; assay type: functional; outline: as §2

Structure (SMILES) | EC50 (Acanthocheilonema viteae) [nM] | Worm reduction (Brugia pahangi [1]) [%] | -Log activity [2] | Worm reduction (Brugia pahangi [3]) [%] | Worm reduction (Brugia pahangi [4]) [%]
CCCCCCCCCCCCNC(=O)c1cc([N+](=O)[O-])ccc1O | 39 | 0 | 1.41 |  | 
CCCCCCCCCCCCCCNC(=O)c1cccc(NC(C)=O)c1O | 8000 |  | -0.9 |  | 
CC(C)(C)c1ccc(NC(=O)c2cc([N+](=O)[O-])ccc2O)cc1 | 590 | 44 | 0.23 |  | 
CCCCCCCCCCCCCCNC(=O)c1cc([N+](=O)[O-])ccc1O | 128 |  | 0.89 |  | 
O=C(Nc1ccc(Oc2ccc(SC(F)(F)F)cc2)c(Cl)c1)c1cc([N+](=O)[O-])ccc1O | 28 |  | 1.55 | 85 | 
O=C(Nc1ccc(C(=O)c2ccc(Cl)cc2)c(Cl)c1)c1cc([N+](=O)[O-])ccc1O | 74 | 14 | 1.13 |  | 
CCCCCCCCNC(=O)c1cccc(NC=O)c1O | 2600 |  | -0.41 |  | 
O=C(Nc1ccc(Sc2ccc(Cl)cc2)c(Cl)c1)c1cc([N+](=O)[O-])ccc1O | 44 | 70 | 1.36 |  | 
CS(=O)(=O)c1cccc(C(=O)Nc2ccc(Oc3ccc(Cl)cc3)c(Cl)c2)c1O | 500 | 42 | 0.3 |  | 
COc1ccc(Oc2ccc(NC(=O)c3cc([N+](=O)[O-])ccc3O)cc2Cl)cc1 | 170 | 61 | 0.77 |  | 
CCCCCCNC(=O)c1cccc(NC=O)c1O | > 10000 |  | -1 |  | 
O=C(Nc1ccc(Oc2ccc(Cl)cc2)c(Cl)c1)c1cc([N+](=O)[O-])ccc1O | 40 | 80.6 | 1.4 |  | 
CSc1cccc(C(=O)Nc2ccc(Oc3ccc(Cl)cc3)c(Cl)c2)c1O | 380 | 52 | 0.42 |  | 
CCCCCCCCCCCCCCCCNC(=O)c1cccc([N+](=O)[O-])c1O | 1100 |  | -0.04 |  | 
O=C(Nc1ccc(Oc2cccc(C(F)(F)F)c2)cc1)c1cc([N+](=O)[O-])ccc1O | 94 | 80 | 1.03 |  | 
O=C(Nc1ccc(Oc2cccc(C(F)(F)F)c2)c(Cl)c1)c1cc([N+](=O)[O-])ccc1O | 85 | 74 | 1.07 |  | 

Structure (SMILES) | EC50 (Acanthocheilonema viteae) [nM] | Worm reduction (Brugia pahangi [1]) [%] | -Log activity [2] | Worm reduction (Brugia pahangi [3]) [%] | Worm reduction (Brugia pahangi [4]) [%]
CCCCCCCCCCCCCCNC(=O)c1cccc([N+](=O)[O-])c1O | 152 |  | 0.82 |  | 
O=C(c1ccc(Cl)cc1)c1cc([N+](=O)[O-])ccc1O | 330 | 61 | 0.48 |  | 
CSc1ccc(O)c(C(=O)Nc2ccc(Oc3ccc(Cl)cc3)c(Cl)c2)c1 | 480 | 58 | 0.32 |  | 
CCCCCCCCCCCCCCNC(=O)c1cccc(NC=O)c1O | 7000 |  | -0.85 |  | 80
O=C(Nc1ccc(Oc2ccc(Cl)cc2)c(Cl)c1)c1cccc([N+](=O)[O-])c1O | 150 |  | 0.82 |  | 
C[S+]([O-])c1ccc(O)c(C(=O)Nc2ccc(Oc3ccc(Cl)cc3)c(Cl)c2)c1 (centres undefined) | 7500 | 84 | -0.88 |  | 
O=C(Nc1ccc(Nc2ccc(Cl)cc2)c(Cl)c1)c1cc([N+](=O)[O-])ccc1O | 370 | 48 | 0.43 |  | 
O=C(Nc1ccc(Oc2ccc([N+](=O)[O-])cc2Cl)cc1)c1cc([N+](=O)[O-])ccc1O | 120 | 70 | 0.92 |  | 
O=CNc1cccc(C(=O)Nc2ccc(Oc3ccc(Cl)cc3)c(Cl)c2)c1O | 2400 |  | -0.38 |  | 
O=C(Nc1ccc(C(O)c2ccccc2)cc1)c1cc([N+](=O)[O-])ccc1O (centres undefined) | > 10000 | 39 | -1 |  | 
N#Cc1ccc(O)c(C(=O)Nc2ccc(Oc3ccc(Cl)cc3)c(Cl)c2)c1 | 14.5 | 17 | 1.84 |  | 
O=C(Nc1ccc(Oc2ccccc2)cc1)c1cc([N+](=O)[O-])ccc1O | 800 | 89 | 0.1 |  | 
CS(=O)(=O)c1ccc(O)c(C(=O)Nc2ccc(Oc3ccc(Cl)cc3)c(Cl)c2)c1 | 1000 | 28 | 0 |  | 
CCCCCCCCCCCCCCNC(=O)c1cc(Cl)cc([N+](=O)[O-])c1O | 43.5 |  | 1.36 |  | 
O=C(Nc1ccc(Oc2ccc(C(F)(F)F)cc2)cc1)c1cc([N+](=O)[O-])ccc1O | 95 | 72 | 1.02 |  | 
